Assay results as given in ChEMBL document CHEMBL1139386, “Discovery of novel CB2 receptor ligands by a pharmacophore-based virtual screening workflow” (J Med Chem, 2009).

Key:
Homo sapiens = species on record: Homo sapiens; test: Selectivity ratio of Ki for human CB1 receptor to Ki for human CB2 receptor
Outline: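 Ki ratio from radioligand displacement on membranes overexpressing human CB1 (7.16 µg, 0.39 nM radioligand) or CB2 (3.8 µg, 0.11 nM radioligand). Incubation 90 min at 30 °C in Tris/EGTA/MgCl2/BSA buffer, pH 7.4, then GF/C filtration and scintillation counting; nonspecific binding with 10 µM reference ligand. IC50 from Hill plots; three independent experiments in triplicate.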

Cannabinoid receptor 1 [1] = biological target: T1, Cannabinoid receptor 1 (Homo sapiens, UniProt P21554); test: Displacement of [3H]CP-55940 from human recombinant CB1 receptor
T1 sequence (P21554 whole entry): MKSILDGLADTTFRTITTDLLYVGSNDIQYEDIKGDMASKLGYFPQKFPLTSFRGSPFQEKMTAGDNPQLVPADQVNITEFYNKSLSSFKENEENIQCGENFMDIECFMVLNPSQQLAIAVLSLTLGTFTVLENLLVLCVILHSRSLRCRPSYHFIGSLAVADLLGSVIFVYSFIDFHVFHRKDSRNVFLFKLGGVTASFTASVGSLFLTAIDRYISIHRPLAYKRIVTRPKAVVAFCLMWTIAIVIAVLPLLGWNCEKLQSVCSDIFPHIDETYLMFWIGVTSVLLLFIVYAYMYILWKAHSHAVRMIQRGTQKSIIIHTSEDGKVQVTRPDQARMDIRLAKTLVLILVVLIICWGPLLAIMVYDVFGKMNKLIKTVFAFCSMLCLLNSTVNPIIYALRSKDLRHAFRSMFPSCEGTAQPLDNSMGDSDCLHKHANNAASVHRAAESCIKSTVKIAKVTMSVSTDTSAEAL

Cannabinoid receptor 2 [2] = biological target: T2, Cannabinoid receptor 2 (Homo sapiens, UniProt P34972); test: Displacement of [3H]CP-55940 from human recombinant CB2 receptor
T2 sequence (P34972 whole entry): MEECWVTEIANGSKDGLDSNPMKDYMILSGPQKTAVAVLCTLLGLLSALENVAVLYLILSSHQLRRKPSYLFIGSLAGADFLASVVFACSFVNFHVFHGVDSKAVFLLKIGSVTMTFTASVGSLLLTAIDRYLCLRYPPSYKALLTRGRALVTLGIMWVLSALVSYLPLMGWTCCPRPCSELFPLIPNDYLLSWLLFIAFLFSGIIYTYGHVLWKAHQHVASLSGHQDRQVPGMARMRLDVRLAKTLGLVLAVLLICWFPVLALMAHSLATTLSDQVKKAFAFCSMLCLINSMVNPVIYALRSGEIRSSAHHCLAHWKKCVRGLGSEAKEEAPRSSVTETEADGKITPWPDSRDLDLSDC
Outline: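 Membranes from cells recombinantly overexpressing CB2 (Bmax 4.7 pmol/mg protein), 3.8 µg, in binding buffer (50 mM Tris-HCl, 2.5 mM EGTA, 5 mM MgCl2, 0.5 mg/mL fatty-acid-free BSA, pH 7.4) with 0.11 nM radioligand. Compounds were tested at varying concentrations, with nonspecific binding defined by 10 µM reference ligand. Incubation was 90 min at 30 °C, followed by PEI-soaked GF/C filtration and scintillation counting. Data were normalized and Hill-linearized to give IC50 and Ki (three experiments, triplicate).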

Cannabinoid receptor 1 [3] = biological target: T1, Cannabinoid receptor 1; test: Binding affinity to CB1 receptor
Cannabinoid receptor 2 [4] = biological target: T2, Cannabinoid receptor 2; test: Binding affinity to CB2 receptor
[5] = Selectivity ratio of Ki for CB1 receptor to Ki for CB2 receptor
Cannabinoid receptor 2 [6] = biological target: T2, Cannabinoid receptor 2; test: Agonist activity at human CB2 receptor expressed in CHO-K1 cells assessed as forskolin-stimulated cAMP release; assay type: functional, cell-based; conditions: filed as partial agonist
Outline: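 CHO-K1 cells expressing hCB2, plated at 3×10^5 cells/mL overnight, were preincubated 10 min in supplement-free RPMI 1640 with 500 µM IBMX. Test compounds were added at several concentrations for 30 min at 37 °C, then 20 µM forskolin for a further 30 min at 37 °C. Intracellular cAMP was read by EFC chemiluminescence, with a high-affinity CB ligand as positive control.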

| SMILES | Ratio Ki (Homo sapiens) | Ki (Cannabinoid receptor 1 [1]) [nM] | Ki (Cannabinoid receptor 2 [2]) [nM] | other results |
| --- | --- | --- | --- | --- |
| CCCCSc1nc2c(c(=O)n1CCc1ccccc1)C1(CCCC1)Cc1ccccc1-2 | > 2 | > 50 | < 25 | – |
| CCCn1cc(C(=O)c2ccc(C)c3ccccc23)c2ccccc21 | 173 | 1050 | – | – |
| CCCn1c(C)c(C(=O)c2cccc3cc(OC)ccc23)c2ccccc21 | > 333 | > 10000 | – | – |
| CCCC(C)(C)c1ccc2c(c1)OC(C)(C)[C@@H]1CC=C(C)C[C@@H]21 | 35 | 0.797 | 0.023 | Ki (Cannabinoid receptor 1 [3]): 677 nM; Ki (Cannabinoid receptor 2 [4]): 3.4 nM; Ratio Ki [5]: 199 |
| CCCN1Cc2c(n(S(=O)(=O)CC)c3ccc(C(=O)N4CCC(C)CC4)cc23)C1 | 54 | – | – | – |
| CCS(=O)(=O)n1c2c(c3cc(C(=O)N4CCC(OC)CC4)ccc31)CN(C1CCCC1)C2 | 77 | – | – | – |
| CCCCCN(CCCCC)C(=O)c1ccccc1C(=O)Nc1ccc(Br)cc1 | > 2 | > 50 | < 25 | – |
| O=C(NCC1CCOCC1)c1cnc(Nc2ccc(Cl)cc2Cl)nc1C(F)(F)F [GW842166X] | > 600 | – | – | EC50 (Cannabinoid receptor 1 [1]): > 30000 nM |
| COc1ccc2c(c1)c(CN1CCOCC1)c(C)n2C(=O)c1cccc(Cl)c1Cl | 153 | – | – | – |
| CCOc1ccc(N(CC(=O)N[C@@H](C)CC)S(=O)(=O)c2ccc(Br)cc2)cc1 | > 2 | > 50 | < 25 | – |
| CC(=O)n1c2c(c3cc(C(=O)N4CCC(C)CC4)ccc31)CN(C1CCCC1)C2 | 26 | – | – | – |
| COc1ccc2c(c1)c(CC(=O)N1CCOCC1)c(C)n2C(=O)c1cccc(Cl)c1Cl | 146 | – | – | – |
| CN1CCCC[C@@H]1Cn1cc(C(=O)c2cc([N+](=O)[O-])ccc2I)c2ccccc21 | – | – | – | Ki (Cannabinoid receptor 1 [3]): 5000 nM; Ki (Cannabinoid receptor 2 [4]): 15.1 nM; Ratio Ki [5]: 331 |
| CCCCCn1cc(C(=O)c2cc3ccccc3cc2OC)c2ccccc21 | – | – | – | Ki (Cannabinoid receptor 1 [3]): 381 nM; Ki (Cannabinoid receptor 2 [4]): 7.2 nM; Ratio Ki [5]: 53 |
| CCCCCCC(C)(C)c1cc(OC)c(C2(O)CCOCC2)c(OC)c1 | > 29 | > 10000 | 342 | – |
| COc1ccc2c(c1)c(CCN1CCOCC1)c(C)n2C(=O)c1cccc(Cl)c1Cl | – | – | – | Ratio Ki [5]: 160 |
| CCCCCCC(C)(C)c1cc(OC)c([C@H]2C=C(CO)[C@@H]3C[C@H]2C3(C)C)c(OC)c1 | – | – | – | Ki (Cannabinoid receptor 1 [3]): 10000 nM |
| CC1CCN(C(=O)c2ccc3c(c2)c2c(n3S(C)(=O)=O)CN(C3CCCC3)C2)CC1 | 35 | – | – | – |
| Cc1cccc(-c2nnc(SCC(=O)NC3CCCCC3)n2Cc2ccccc2)c1 | > 2 | > 50 | < 25 | – |
| CCCCCC(C)(C)c1cc(OC)c2c(c1)OC(C)(C)[C@@H]1CCC(C)=C[C@@H]21 | 174 | – | – | – |
| COc1ccc(OC)c(N(CC(=O)NCc2ccncc2)S(=O)(=O)c2ccc(C)cc2)c1 | > 37 | > 50 | 1.35 | – |
| CCc1ccccc1NC(=O)CSc1nnc(-c2ccccc2OC)n1-c1ccccc1 | > 23 | > 50 | 2.1 | – |
| CCCCCCC(C)(C)c1cc(OC)c([C@@]2(O)CCC[C@@H](C)C2)c(OC)c1 | 220 | 5060 | 23 | – |
| CCCCCCC(C)(C)c1cc(O)c2c(c1)oc(=O)c1ccc(O)cc12 | 488 | 400 | 0.82 | – |
| CCCCCn1c(C)c(C(=O)c2c(OC)ccc3ccccc23)c2ccccc21 | 34 | 1380 | – | – |
| CCCCCCc1cc(O)c2c(c1)OC(C)(C)C1=C2CCN(C)C1 | > 27 | > 50 | 1.78 | Activity (Cannabinoid receptor 2 [6]): Partial agonist |
